SENP8 block-1: blocks human SENP8 cleavage of Nedd8 substrate. recombinant SENP8, Nedd8 substrate fluorescence. inhibition, % at 20 µM. actives 0.64% (n = 360,000); in the data active means inhibition mostly above about 40%, no sharp cut-off; inactive means mostly below about 27%
Target sequence (Q96LD8 whole entry, looked up): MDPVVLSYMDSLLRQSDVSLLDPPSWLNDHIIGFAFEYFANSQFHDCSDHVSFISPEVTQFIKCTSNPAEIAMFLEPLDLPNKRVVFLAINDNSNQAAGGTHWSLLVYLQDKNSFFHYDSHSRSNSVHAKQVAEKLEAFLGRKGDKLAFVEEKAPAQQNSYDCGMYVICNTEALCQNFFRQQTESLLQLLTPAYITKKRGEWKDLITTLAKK
SENP1 FRET inh: SENP1 (human) catalytic domain inhibition; inhibition, % at 10 µM; Q9P0U3; actives 0.21% (n = 360,000); AID 624204; recombinant SENP1 catalytic domain, CyPet-SUMO1-YPet FRET cleavage;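 active means inhibition at least 30% at 10 µM, raw YFP signal under a set limit, fluorescence ratio 0.5 to 1.5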
Target sequence (Q9P0U3 419-644 limits assumed): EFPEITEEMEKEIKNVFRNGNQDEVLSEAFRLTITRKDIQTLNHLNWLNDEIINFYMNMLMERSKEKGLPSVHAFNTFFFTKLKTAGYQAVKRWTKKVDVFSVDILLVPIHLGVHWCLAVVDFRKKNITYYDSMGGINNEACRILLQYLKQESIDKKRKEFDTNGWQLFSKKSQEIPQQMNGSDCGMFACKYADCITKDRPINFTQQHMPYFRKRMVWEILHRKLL
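Compound: 10 µM single point, 0.5% DMSO; Test system: hSENP1 catalytic domain, recombinant; Timing: 50 min reaction at room temperature; Technique: FRET, CFP and YFP emission; Control set: no-enzyme wells low, DMSO-plus-enzyme wells high control.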
HSP90 refold inh: inhibitors of HSP90 luciferase refolding in rabbit reticulocyte lysate; luciferase refolding luminescence, 3 h; inhibition, % at 5.6 µM; actives 0.91% (n = 290,000); AID 1789;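 active means inhibition above the screen-wide mean plus 3 SD, computed separately per campaign, cut at about 16% in these data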;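 further: inhibitors lower the luminescence because luciferase stays unfolded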
SENP7 block: blocks the human protease SENP7. Q9BQF6. recombinant SENP7, Z-RLRGG-aminoluciferin luminescence, 40 min. inhibition, % at 5 µM. actives 1.5% (n = 330,000). AID 434973;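 active means inhibition above about 50% at the single test dose, limit read from the data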
SENP8 block-2: blocks the human protease SENP8. Q96LD8. purified SENP8, Z-RLRGG-aminoluciferin cleavage, luminescence. inhibition, % at 10 µM. actives 1.2% (n = 330,000); in the data active means inhibition above about 50%
SENP6 block: inhibitors of human SENP6 protease | Recombinant SENP6 catalytic domain, aminoluciferin luminescence | inhibition, % at 10 µM | Q9GZR1 | actives 1.8% (n = 330,000);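 active means inhibition above about 50% at the single tested dose, limit read from the data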
SENP8 conf-1: confirmation of human SENP8 protease inhibitors. shares compounds with SENP7 block. Recombinant SENP8, Z-RLRGG-aminoluciferin luminescence, 60 min. inhibition, % at 12.5 µM. actives 40% (n = 6,200). AID 488912;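 active means mean inhibition across replicates above about 50%, limit read from the data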
SENP6 conf: human SENP6 inhibition, confirmed; shares compounds with SENP7 block; AID 488915; recombinant SENP6, Z-RLRGG-aminoluciferin luminescence; actives 58% (n = 6,200); inhibition, % at 12.5 µM
SENP7 confirm: confirmation of human SENP7 protease inhibitors | shares compounds with SENP7 block | recombinant SENP7, Z-RLRGG-aminoluciferin luminescence, 40 min | inhibition, % at 12.5 µM | actives 69% (n = 6,200) | AID 488917
Casp3 select: selectivity test for SENP inhibitors: human caspase-3 inhibition; purified caspase-3, Z-DEVD-aminoluciferin luminescence, 60 min; inhibition, % at 12.5 µM; AID 488918; shares compounds with SENP7 block; actives 60% (n = 6,200);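 active means mean inhibition above about 50%, limit read from the data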
Target sequence (P42574 28-227 limits assumed): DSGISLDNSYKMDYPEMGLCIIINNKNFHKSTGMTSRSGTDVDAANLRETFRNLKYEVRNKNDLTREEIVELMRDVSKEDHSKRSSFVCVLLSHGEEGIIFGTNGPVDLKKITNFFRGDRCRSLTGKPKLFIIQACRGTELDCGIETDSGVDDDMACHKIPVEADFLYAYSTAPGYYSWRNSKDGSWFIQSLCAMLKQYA
SENP luc ctr: luminescence interference (SENP counter-screen). shares compounds with SENP7 block. Pre-incubated SENP8/Z-RLRGG-aminoluciferin, luciferase luminescence interference. inhibition, % at 12.5 µM. actives 39% (n = 6,200);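 active means mean inhibition above about 50% when retested at one dose, limit read from the data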
SENP8 conf-2: SENP8 (human) inhibition, single concentration confirmation. purified SENP8, Nedd8-AMC/pro-Nedd8 cleavage fluorescence, 30 min. shares compounds with SENP8 block-1. inhibition, % at 25 µM. actives 15% (n = 1,400); in the data active means inhibition mostly above about 39%, no sharp cut-off; inactive means mostly below about 34%
A number is an active result; i = inactive; nt = no result shown. Sampled rows, rich in hits. Any-hit rate of the full collection: about 2.9%.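 How the source made its calls, unless noted: active means mean inhibition above about 50% in the one-dose retest (limit read from the data); inactive means the rest.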

SMILES | SENP8 block-1 | SENP1 FRET inh | HSP90 refold inh | SENP7 block | SENP8 block-2 | SENP6 block | SENP8 conf-1 | SENP6 conf | SENP7 confirm | Casp3 select | SENP luc ctr | others
O=C(/C=C/c1cccs1)Nc1sc2c(c1C(=O)O)CCCC2 | i | i | i | i | 55 | 74 | i | 66 | 81 | 58 | 71
N#Cc1ccc(CN2C(=O)NC3(CCCCCC3)C2=O)cc1 | i | i | i | i | i | i | nt | nt | nt | nt | nt
O=C(CC1Nc2cccc3cccc(c23)NC1=O)Nc1ccccc1 (stereo not given) | i | i | i | 53 | i | 87 | i | i | i | i | i
Oc1cccc(Nc2ncnc3c2oc2ccccc23)c1 | i | i | i | 71.3 | 62.5 | 70.2 | 64.4 | 66.2 | 92.5 | 69.3 | 80.1
CCOc1cc(C(=O)OC(C(=O)NC(=O)NC)c2ccccc2)ccc1OCC(=O)N1CCOCC1 (stereo not given) | i | i | nt | i | i | i | nt | nt | nt | nt | nt
O=c1oc(C2(O)CCCCC2)cc2ccc(-c3ccc4[nH]ccc4c3)cc12 | i | i | nt | 53 | i | i | i | i | i | i | i
O=C(c1ccc(C(=O)N2CCCc3ccccc32)s1)N1CCCc2ccccc21 | i | i | i | i | i | i | nt | nt | nt | nt | nt
Cc1ccccc1N1C(=O)Cc2ccccc2C1=O | 88 | i | i | i | i | 67 | i | 57 | i | i | i | SENP8 conf-2=i
O=C(c1cc(Cl)cc(Cl)c1)N1CCC2CC1c1cc(N3CCCCC3)ccc12 (stereo not given) | i | i | nt | nt | nt | nt | nt | nt | nt | nt | nt
COC(=O)C1CCN(C(=O)CSc2nnc(-c3ccccc3)o2)CC1 | i | i | nt | i | i | i | nt | nt | nt | nt | nt
CCOC(=O)c1nnsc1NC(=O)Nc1ccc(OC)cc1 | i | i | i | 51 | i | i | i | i | i | i | i
COc1cccc(C=NNC(=O)CCCC(=O)NN=Cc2cccc(OC)c2)c1 | i | i | nt | nt | nt | nt | nt | nt | nt | nt | nt
CCO/C=C1\C(=O)N(c2ccccc2)C(=O)c2ccccc21 | i | i | i | i | i | 53 | i | 54 | i | i | i
CC(C)C(=O)Nc1ccc2nn(-c3ccccc3)nc2c1 | i | i | i | 51 | i | i | i | i | 71 | i | i
O=C(/C=C/c1ccccc1F)c1cccc([N+](=O)[O-])c1 | i | i | i | i | i | i | nt | nt | nt | nt | nt
O=C(Nc1nc2ccccc2s1)c1ccc(N2CCCCC2)c([N+](=O)[O-])c1 | i | i | i | 54.5 | i | 51.5 | i | i | i | i | i
COc1cc(SC)ccc1C(=O)Nc1ccc(C)cc1 | i | i | i | i | i | i | nt | nt | nt | nt | nt
Nc1ccc(C(=O)Nc2nc3ccccc3s2)cc1 | i | i | i | 93.8 | 90.9 | 90.8 | 95.0 | 95.0 | 100.9 | 86.2 | 90.6
CC(=O)c1ccc(NS(=O)(=O)c2ccc(N)cc2)cc1 | i | i | i | i | i | i | nt | nt | nt | nt | nt
COc1ccc2nc3ccccc3nc2c1N | 78 | i | i | i | 53 | 87 | i | i | 75 | 73 | i | SENP8 conf-2=i
COc1ccc(-c2cc(=O)c3cc(OC)ccc3[nH]2)cc1 | i | i | i | 81.2 | 74.1 | 84.2 | i | 77.9 | 96.5 | 93.4 | i
CCOC(=O)c1nnsc1NC(C)=O | i | i | i | i | i | i | nt | nt | nt | nt | nt
O=C(Nc1cccc(O)c1)c1cc(-c2ccco2)on1 | i | i | 17 | i | 84 | 92 | 90 | 91 | 98 | 90 | 90
CCOc1ccc(/C=C/[N+](=O)[O-])c2ccccc12 | i | i | i | i | i | 67.2 | i | i | i | i | i
O=C(/C=C/c1c(F)cccc1Cl)Nc1ccncc1 | i | i | i | 62 | i | 65 | i | i | i | i | i
SMILES | SENP8 block-1 | SENP1 FRET inh | HSP90 refold inh | SENP7 block | SENP8 block-2 | SENP6 block | SENP8 conf-1 | SENP6 conf | SENP7 confirm | Casp3 select | SENP luc ctr | others
NC1=CC(=O)C(=O)c2ccccc21 | i | i | nt | nt | nt | nt | nt | nt | nt | nt | nt
CCN(CC)C(=O)CSc1ncnc2sccc12 | i | i | i | i | i | i | nt | nt | nt | nt | nt
c1ccc(NC2=Nc3ccccc3CS2)cc1 | i | i | i | 78 | 51 | 82 | i | 63 | 90 | 69 | i
COc1ccc(-c2cc(C(=O)Oc3ccc([N+](=O)[O-])cc3)c3ccccc3n2)cc1 | i | i | i | i | i | i | nt | nt | nt | nt | nt
N#Cc1c(NC(=O)CSc2nc(N)cc(=O)[nH]2)sc2c1CCCC2 | i | i | i | i | i | i | nt | nt | nt | nt | nt
COc1cc(/C=C2/C(=N)N3N=C(CC(=O)N4CCOCC4)SC3=NC2=O)ccc1OCc1ccc(F)cc1 | i | i | i | i | i | i | nt | nt | nt | nt | nt
S=C1NC(c2ccccc2)=NCN1c1ccccc1 | i | i | i | i | i | i | nt | nt | nt | nt | nt
O=[N+]([O-])c1ccc2c(c1)-c1ccccc1C2=NO | i | i | nt | nt | nt | nt | nt | nt | nt | nt | nt
Cc1ccc(/C=N/NC(=O)c2cc(C)oc2C)cc1 | 41 | i | i | 86 | 74 | 84 | i | 74 | 95 | 90 | 82 | SENP8 conf-2=i
COc1ccc(N2C(=O)c3ccccc3C2=O)cc1 | i | i | i | i | i | i | nt | nt | nt | nt | nt
CC(C)Oc1cccc(C(=O)C2CCCN(Cc3cnc(N4CCOCC4)s3)C2)c1 (stereo not given) | i | i | i | i | i | i | nt | nt | nt | nt | nt
Nc1nn(-c2ccccc2)c(N)c1N=Nc1ccc2c(c1)OCO2 | i | i | i | i | i | 62 | i | i | 76 | i | 61
Cc1cccc(NC(=O)c2cc(-c3ccc(C)c(C)c3O)n[nH]2)c1 | i | i | i | 85.6 | i | i | i | i | 94.6 | 59.4 | 54.2
CCn1c(C(=O)O)c(S(=O)(=O)c2ccc(Cl)cc2)c2ccccc21 | i | i | i | i | i | i | nt | nt | nt | nt | nt
O=C(Nc1ccc2c(c1)Cc1ccccc1-2)c1cc2ccccc2o1 | i | i | i | i | i | i | nt | nt | nt | nt | nt
CCc1ccc(C(=O)COC(=O)c2cccnc2Cl)cc1 | i | i | i | 94 | 88 | 93 | 90 | 90 | 100 | 93 | 88
COc1cc(OC)cc(C(=O)Nc2ccc([N+](=O)[O-])cn2)c1 | i | i | i | 81 | i | i | i | i | i | i | i
O=C(O)c1cc(Cl)c(Cl)cc1C(=O)Nc1cccc2cccnc12 | 61 | i | i | 69 | i | i | i | i | i | i | i | SENP8 conf-2=i
COc1ccc(-c2cc3nc(C)cc(N4CCN(C(=O)c5cccnc5)CC4)n3n2)cc1 | i | i | nt | nt | nt | nt | nt | nt | nt | nt | nt
Cc1cccc(-c2nsc(SCC(=O)N3CCCC3)n2)c1 | i | i | i | 67 | i | 80 | 59 | 65 | 87 | 77 | 55

Source: PubChem BioAssay
